Read-outs that look alike come from different tables or passages of the source.
Key:
[1] = tested on: methylation of Lys-4 of histone H3 in α-23 cells; settings: 10 µM phenelzine, one hour, ChIP
[2] = tested on: TSHalpha luciferase reporter in α-23 cells derived from GH3 cells; settings: 10 µM phenelzine, 24 hours, with or without 0.1 µM T3
[3] = molecular target: T1, GST-LSD1 (Homo sapiens, UniProt O60341); settings: 500 µM phenelzine, 30 min preincubation, 10 µM substrate
[4] = molecular target: T1, GST-LSD1; experiment: peroxidase-coupled assay; format: biochemical; settings: for k(inact): 185 nM GST-LSD1, Kitz-Wilson analysis; for time-dependent inactivation of LSD1: result in words; for KI (inactivation): 185 nM GST-LSD1, 240 µM substrate, extrapolated to zero substrate, Kitz-Wilson
[5] = molecular target: GST-LSD1 (aa 171-852) (UniProt O60341); experiment: enzyme inhibition kinetics
[6] = molecular target: T1, GST-LSD1; settings: cited from earlier work; for inactivation of LSD1: result in words
[7] = molecular target: T1, GST-LSD1; experiment: Amplex Red horseradish peroxidase coupled assay detecting H2O2; format: biochemical
Summary of the method: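 Human GST-LSD1 (aa 171–852) from E. coli, at 25 nM, in 50 mM HEPES pH 7.5 with 0.1 mM Amplex Red and 0.76 µM horseradish peroxidase. Dimethyl-Lys-4 H3-21 substrate started 150 µL reactions, aerobic, at 25 °C. For inactivation, test compound and substrate (600 µM final) were added together. H2O2 was followed at 571 nm (ε 52,000 M−1 cm−1) from initial velocities.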

[8] = molecular target: GST-LSD1 (aa 171-852) (UniProt O60341); experiment: enzyme inactivation kinetics
[9] = 25 nM LSD1, 600 µM substrate, Amplex Red

NNCCc1ccccc1 [phenelzine, phenethylhydrazine]
mono and dimethylation of Lys-4 H3 at TSHalpha reporter region [1]: enhanced
trimethylation level of Lys-4 H3 at TSHalpha reporter region [1]: unaffected
luciferase activity of TSHalpha reporter [2]: increases luciferase activity both in the absence and presence of T3
demethylation of H3-21 dimethyl-Lys substrate peptide by treated LSD1 [3]: unable to induce loss of a methyl group
k(inact) [4]: 0.955 ± 0.085 min⁻¹

endo-dimethylcyclopropyl-Lys-4 H3-21 (8) (from UniProt P68431 2-22) (peptide)
Ki [5]: 24200 nM

propargyl-Lys-4 H3-21 [compound 1]
KI (inactivation) ([6]; obtained previously): 775 ± 160 nM
k(inact) ([6]; obtained previously): 0.304 ± 0.033 min⁻¹

hydrazino-Lys-4 H3-21 [compound 18]
fold more efficient in inhibiting demethylation than propargylamine-H3 derivatives [7]: more than 20 fold
KI (inactivation) [7, 9]: 4.35 ± 0.86 nM
k(inact) [7, 9]: 0.247 ± 0.018 min⁻¹
fold more potent than 2 as LSD1 inactivator ([7]; versus N-methylpropargylamine peptide 2): approximately 25 fold
time-dependent inactivation of LSD1 [4]: highly potent time-dependent inhibitor

trans-3-chloroallyl-Lys-4 H3-21 [compound 4]
KI (inactivation) [4]: 763 ± 120 nM
k(inact) [4]: 0.128 ± 0.0087 min⁻¹
time-dependent inactivation of LSD1 [4]: time- and concentration-dependent inactivation

hydrazino-Lys-4 H3-21 (18) (from UniProt P68431 2-22) (peptide)
Ki(inact) [8]: 4.35 nM

C#CCN(C)Cc1ccccc1 [pargyline, reference compound]
inactivation of LSD1 [6]: failed in subsequent studies to appreciably inactivate LSD1

trans-3-chloroallyl-Lys-4 H3-21 (4) (from UniProt P68431 2-22) (peptide)
Ki(inact) [8]: 763 nM

dimethyl-Lys-4 H3-21 [reference compound]
kcat ([7]; GST-LSD1 with this substrate, 25 nM enzyme, Amplex Red): 0.0583 ± 0.0033 s⁻¹
Km ([7]; substrate of GST-LSD1, 25 nM enzyme, Amplex Red): 20 ± 3 µM
kcat ([4]; GST-LSD1 with this substrate, 185 nM enzyme): 0.075 ± 0.0017 s⁻¹
Km ([4]; substrate of GST-LSD1, 185 nM enzyme, pH 7.5, 25 °C): 21 ± 2 µM

exo-cyclopropyl-Lys-4 H3-21 [compound 6]
inactivation of LSD1 [6]: did not inactivate LSD1
Ki ([6]; reversible inhibitor, estimated, obtained previously): 2700 ± 740 nM

cis-3-chloroallyl-Lys-4 H3-21 [compound 3]
kinact/Ki(inact) fold difference from peptide 2 [4]: ≤ 5 fold
KI (inactivation) [4]: 955 ± 150 nM
k(inact) [4]: 0.545 ± 0.038 min⁻¹
time-dependent inactivation of LSD1 [4]: time- and concentration-dependent inactivation

endo-cyclopropyl-Lys-4 H3-21 (7) (from UniProt P68431 2-22) (peptide)
Ki [5]: 6110 nM

cis-3-chloroallyl-Lys-4 H3-21 (3) (from UniProt P68431 2-22) (peptide)
Ki(inact) [8]: 955 nM

— PMC2843942 (Journal of the American Chemical Society, 2010)
